This passage reports IC50 and MIC results from ChEMBL document CHEMBL1828530, “Quinonoid and phenazine compounds: synthesis and evaluation against H37Rv, rifampicin and isoniazid-resistance strains of Mycobacterium tuberculosis” (Eur J Med Chem, 2011).

One experiment has as its system PBMC. As to the kind of experiment: Cytotoxicity against human PBMC after 72 hrs by Alamar blue assay. It is filed as cell-based. The gist of the method: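 Human peripheral blood mononuclear cells; compounds (0.048–25) in DMSO (0.1%) added 24 h after plating, then 72 h exposure. Alamar Blue absorbance read at 570 and 595 nm, medium-alone blank subtracted at each wavelength; effect expressed as percentage of control absorbance; IC50 derived.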
In general terms: Resazurin is reduced to fluorescent resorufin, in cell work by metabolically active cells.

Experiment [1] concerns Mycobacterium tuberculosis. As to the kind of experiment: Antitubercular activity against Mycobacterium tuberculosis H37Rv after 9 days by resazurin reduction assay. In kind it is functional. Particulars: 216 h.

In brackets after ≈: the same amount, converted by molar mass.

What is called IC50 is the concentration needed to halve the response being measured. Low readings indicate inhibition by little substance, high ones a need for much substance. As a reminder, the MIC is the smallest concentration in the dilution series that meets the test's criterion for growth inhibition. The low end stands for greater potency, the high end for weaker potency. As for `CC(C)CCC1=C(O)C(=O)c2ccccc2C1=O`, the IC50 with PBMC is over 102 µM. In experiment [1], the lowest concentration to inhibit growth (MIC) was 205 µM (≈ 50.1 µg/mL).

Compound `CC(C)CC1=C(O)C(=O)c2ccccc2C1=O` had an IC50 in the experiment with PBMC of 93.5 µM. It took 217 µM (≈ 50.1 µg/mL) to inhibit growth in experiment [1] (MIC). On the same counts, the results for `CC(C)CC1=C(O)C(=O)C2=C(CCCC2)C1=O` are 64.2 µM and 107 µM (≈ 25 µg/mL). As to `CCCC1=C(O)C(=O)c2ccccc2C1=O`, 97.8 µM corresponded to half-maximal inhibition with PBMC (IC50). Besides, the minimum inhibitory concentration (MIC) in experiment [1] stood at 462 µM (≈ 100 µg/mL). Taken in the same sequence, the figures for `CCCC1=C(O)C(=O)C2=C(CCCC2)C1=O` were 89.1 µM and 227 µM (≈ 50 µg/mL).

In the experiment with PBMC, `CC(C)=CCC1=C(OC2(CC=C(C)C)C(=O)c3ccccc3-c3nc4ccccc4nc32)C(=O)c2ccccc2C1=O` (centres undefined) returned a 50% inhibitory concentration (IC50) of over 45.1 µM. The MIC in experiment [1] is over 180 µM.

Compound `CC(C)CCc1c2[nH]c3ccccc3nc-2c2ccccc2c1=O` displayed an IC50 with PBMC of 45.1 µM. Also, inhibition of growth in experiment [1] (MIC) required 19.8 µM (≈ 6.26 µg/mL). In turn, `CC(C)CCc1c2[nH]c3ccccc3nc-2c2c(c1=O)CCCC2` had an IC50 in the experiment on PBMC of over 78 µM. Besides, it took 9.75 µM (≈ 3.12 µg/mL) to inhibit growth in experiment [1] (MIC).

In the experiment with PBMC, `CC(C)CCC1=C(OC2(CCC(C)C)C(=O)c3ccccc3-c3nc4ccccc4nc32)C(=O)c2ccccc2C1=O` (centres undefined) displayed an IC50 of over 44.7 µM. This compound also returned an MIC in experiment [1] of over 179 µM. Taken in the same sequence, the figures for `CC(C)CCC1=C(OC2(CCC(C)C)C(=O)C3=C(CCCC3)c3nc4ccccc4nc32)C(=O)C2=C(CCCC2)C1=O` (centres undefined) were over 44.9 µM and 176 µM (≈ 100 µg/mL). Taken in the same sequence, the figures for `CC(C)=Cc1c2[nH]c3ccccc3nc-2c2ccccc2c1=O` were 62 µM and 83.3 µM (≈ 25 µg/mL). Taken in the same sequence, the figures for `CC(C)Cc1c2[nH]c3ccccc3nc-2c2ccccc2c1=O` were over 82.7 µM and over 331 µM. The compound `CC(C)Cc1c2[nH]c3ccccc3nc-2c2c(c1=O)CCCC2` had a concentration for half-maximal inhibition (IC50) in the experiment with PBMC of over 81.6 µM. Moreover, the MIC in experiment [1] was over 327 µM.

The compound `CC(C)CC1=C(OC2(CC(C)C)C(=O)c3ccccc3-c3nc4ccccc4nc32)C(=O)c2ccccc2C1=O` (centres undefined) came in with a half-inhibitory concentration (IC50) in the experiment with PBMC of over 47.1 µM. In experiment [1], this compound had an MIC of over 188 µM. In the experiment with PBMC, `CC(C)CC1=C(OC2(CC(C)C)C(=O)C3=C(CCCC3)c3nc4ccccc4nc32)C(=O)C2=C(CCCC2)C1=O` (centres undefined) registered a concentration for half-maximal inhibition (IC50) of over 46.4 µM. In experiment [1], this compound returned an MIC of 92.8 µM (≈ 50 µg/mL). Compound `C=CCC1=C(O)C(=O)c2ccccc2C1=O` came in with an IC50 in the experiment on PBMC of over 117 µM. It took 467 µM (≈ 100 µg/mL) to inhibit growth in experiment [1] (MIC). Consider `C=CCc1c2[nH]c3ccccc3nc-2c2ccccc2c1=O`, for which the half-inhibitory concentration (IC50) in the experiment with PBMC came out at 64.3 µM. In experiment [1], this compound yielded a minimal inhibitory concentration (MIC) of 87.4 µM (≈ 25 µg/mL). In the experiment with PBMC, `CCCc1c2[nH]c3ccccc3nc-2c2c(c1=O)CCCC2` had a concentration for half-maximal inhibition (IC50) of over 85.5 µM.

Compound `C=CCC1=C(OC2(CC=C)C(=O)c3ccccc3-c3nc4ccccc4nc32)C(=O)c2ccccc2C1=O` (centres undefined) displayed an IC50 in the experiment on PBMC of over 50.1 µM. Moreover, the minimal inhibitory concentration (MIC) in experiment [1] was over 201 µM.

On to `CCCC1=C(OC2(CCC)C(=O)c3ccccc3-c3nc4ccccc4nc32)C(=O)c2ccccc2C1=O` (centres undefined), for which the IC50 in the experiment on PBMC was over 49.7 µM. In experiment [1], this compound had a minimal inhibitory concentration (MIC) of over 199 µM. On the same counts, the results for `CCCC1=C(OC2(CCC)C(=O)C3=C(CCCC3)c3nc4ccccc4nc32)C(=O)C2=C(CCCC2)C1=O` (centres undefined) are over 49 µM and over 196 µM. Taken in the same sequence, the figures for `CC(C)CCC1=C(O)C(=O)C2=C(CCCC2)C1=O` were 81.3 µM and 101 µM (≈ 25 µg/mL).

With `CC(C)=CC1=C(O)C(=O)c2ccccc2C1=O`, the IC50 in the experiment on PBMC was over 110 µM. The same compound registered a minimum inhibitory concentration (MIC) in experiment [1] of 219 µM (≈ 50.1 µg/mL). Turning to `NNC(=O)c1ccncc1` [ISONIAZID], in experiment [1], the lowest concentration to inhibit growth (MIC) was 0.145 µM (≈ 0.0199 µg/mL). Regarding `CC(C)=CCC1=C(O)C(=O)c2ccccc2C1=O` [LAPACHOL], the IC50 with PBMC was over 103 µM. The same compound yielded a minimal inhibitory concentration (MIC) in experiment [1] of 207 µM (≈ 50.1 µg/mL).

In experiment [1], `CO[C@H]1/C=C/O[C@@]2(C)Oc3c(C)c(O)c4c(O)c(c(/C=N/N5CCN(C)CC5)c(O)c4c3C2=O)NC(=O)/C(C)=C\C=C\[C@H](C)[C@H](O)[C@@H](C)[C@@H](O)[C@@H](C)[C@H](OC(C)=O)[C@@H]1C` [RIFAMPIN] came in with an MIC of 0.12 µM (≈ 0.0988 µg/mL).
